Sampled rows, rich in hits. Any-hit rate of the full collection: about 2.1%.
EBI2 antag – blocks human EBI2 receptor beta-arrestin signaling; P32249; EBI2 beta-arrestin recruitment, luminescence, 7a,25-OHC stimulated; inhibition, % at 5 µM; actives 0.81% (n = 360,000); in the data active means inhibition above about 38%;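 further: enzyme fragment complementation signal reports receptor beta-arrestin coupling in cells; 0% = agonist plus DMSO wells and 100% = wells without agonist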
APJ ag – agonists of human APJ apelin receptor. activation, % at 20 µM. P35414. actives 0.11% (n = 330,000). CHO-K1 APJ PathHunter beta-arrestin, luminescence; 0% DMSO wells, 100% apelin;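 active means activation more than six SD over the plate average, tested at 20 µM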;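 further: 0% = DMSO alone and 100% = apelin-13 at 10 nM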
Target sequence (P35414 whole entry, looked up): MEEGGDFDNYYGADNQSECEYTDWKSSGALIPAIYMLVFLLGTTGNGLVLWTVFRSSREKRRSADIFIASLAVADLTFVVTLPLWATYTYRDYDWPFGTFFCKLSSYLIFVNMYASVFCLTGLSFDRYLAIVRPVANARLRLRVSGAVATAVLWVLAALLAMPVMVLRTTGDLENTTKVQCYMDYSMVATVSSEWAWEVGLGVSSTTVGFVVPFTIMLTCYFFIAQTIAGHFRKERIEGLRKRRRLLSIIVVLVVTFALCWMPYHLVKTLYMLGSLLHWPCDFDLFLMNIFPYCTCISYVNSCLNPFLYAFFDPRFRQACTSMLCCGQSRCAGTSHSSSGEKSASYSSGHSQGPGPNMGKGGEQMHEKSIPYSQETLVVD
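Assay system: CHO-K1 APJ beta-arrestin complementation cell line / Compound: single test compound dose, 20 µM final, 1% DMSO / Times: overnight seeding, 90 min compound at 25 °C, 1 h detection / Technique: beta-gal luminescence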
HTR2A ag – mouse HTR2A agonism via beta-arrestin recruitment. CHO-K1 mHTR2A beta-arrestin complementation, luminescence; percent of 30 µM serotonin response. P35363. actives 0.66% (n = 360,000). AID 624169. activation, % at 7.6 µM;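 active means activation above a run cutoff, the mean activation of all tested compounds plus 3 SD, cut at about 14% in these data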;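 further: 0% = plate median of compound wells and 100% = 30 µM serotonin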
APJ antag – APJ receptor antagonism; CHO-K1 APJ beta-arrestin complementation, luminescence; inhibition, % at 20 µM; actives 0.32% (n = 330,000);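 active means inhibition above about 40% at 20 µM, limit read from the data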;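 further: cells challenged with 10 nM apelin-13 agonist together with compound; plate controls were apelin-13 plus DMSO wells for no effect and DMSO wells lacking apelin-13 for full effect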
CCR6 antagonist – CCR6 (human) receptor antagonism; inhibition, % at 20 µM; AID 493098; actives 0.49% (n = 340,000); CHO-K1 CCR6 PathHunter beta-arrestin, luminescence, CCL20-stimulated; P51684;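 active means compounds whose inhibition of the agonist-driven luminescence signal at 20 µM reaches about 50%, limit read from the data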;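 further: cells stimulated with CCL20 at 14 nM final; plate controls were DMSO with CCL20 for no effect and DMSO without agonist for full effect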
CXCR6 block – CXCR6 (human) receptor inhibition. CHO-K1 PathHunter CXCR6 beta-arrestin, luminescence. actives 0.36% (n = 360,000). inhibition, % at 20 µM. AID 602244; in the data active means inhibition above about 34%, passing the limit was not always enough;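 further: antagonist mode with CXCL16 agonist at 10 nM final; 0% = 10 nM CXCL16 with DMSO and 100% = unstimulated wells without agonist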
MOR ag counter – counter-screen for mouse HTR2A agonists: human mu opioid receptor agonists; U2OS OPRM1 beta-arrestin PathHunter, luminescence; DMSO 0%, DAMGO 9.3 µM 100%; activation, % at 9.3 µM; actives 5.3% (n = 2,300); shares compounds with HTR2A ag;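 active means mean activation above the mean of DMSO-only wells plus 3 SD, cut at about 0.5% in these data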
HTR2A ag conf – mouse HTR2A agonism confirmed; shares compounds with HTR2A ag; CHO-K1 PathHunter beta-arrestin recruitment, luminescence; DMSO 0%, 30 µM serotonin 100%; activation, % at 7.6 µM; actives 19% (n = 2,300); AID 624381;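 active means mean activation across triplicates above the hit threshold derived in the original primary screen, cut at about 15% in these data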
Active calls of the source: *; . = no result given; ! = not active in a repeat.

SMILES	EBI2 antag	APJ ag	HTR2A ag	APJ antag	CCR6 antagonist	CXCR6 block	MOR ag counter	HTR2A ag conf
O=C(Cc1ccccc1)NCC(=O)N/N=C/c1ccc([N+](=O)[O-])s1	0	2	18*	-10	5	-12	0	-1
CC(=O)c1ccc(N2CCN(C(=O)C3CCN(S(=O)(=O)c4ccc5c(c4)CC(C)N5C(C)=O)CC3)CC2)cc1 (stereo unspecified)	1	-2	16*	7	1	-6	0	1
CCCCC(=O)Nc1ccc(NC(=O)c2ccco2)cn1	-9	-3	2	7	20	-12	.	.
O=C(N[C@@H]1C/C=C\C[C@H](CC(=O)N(CCO)Cc2ccccc2)C(=O)N[C@@H](Cc2ccccc2)COC1=O)OCC1c2ccccc2-c2ccccc21	17	-3	-6	4	20	22	.	.
O=C(CSc1n[nH]c(=O)[nH]c1=O)N/N=C/C=C\c1ccccc1	7	-2	3	17	8	-6	.	.
O=C(COC(=O)c1ccco1)Nc1ccc(N2CCOCC2)cc1	-6	-9	17*	7	3	-12	0	-3
O=C(O)C1CC1C(=O)N1CCN(c2ccc(Cl)c(Cl)c2)CC1 (stereo unspecified)	5	0	36*	-4	7	-17	-1	19*
Cc1ccc(-c2cc(-c3ccco3)c3c(N)c(C(=O)NN)oc3n2)cc1	0	0	15*	-19	5	7	0	0
COc1cc(NC(=O)c2ccco2)c(OC)cc1NC(=O)Nc1ccc(Cl)cc1	3	10	15*	-8	-33	-2	0	-2
O=C(CCCCCn1c(=S)[nH]c2ccc(N3CCOCC3)cc2c1=O)NCc1ccccc1Cl	25	0	-3	-12	4	9	.	.
Cc1nc(SCc2nc3ccc(Br)cc3[nH]2)c2oc3ccccc3c2n1	2	-1	-3	-6	3	12	.	.
COc1ccc(OCCN2CCN(C(=O)c3ccc(OC)cc3)CC2)cc1	44	-1	-6	-14	6	10	.	.
CC(C)Oc1ccc(C(=O)Nc2ccc(N3CCN(C(=O)c4ccco4)CC3)cc2)cc1	3	1	15*	28	2	-7	0	-2
O=C(Cn1cc([N+](=O)[O-])cn1)NCc1ccc(-n2cccn2)cc1	17	-1	2	-15	-3	-5	.	.
CC(C)Cn1c(SCC(=O)NCCCN2CCCC2=O)nc2ccccc21	-6	0	16*	5	7	1	-1	-5
COc1ccc(-c2nnc(N3CCCCC3)c3ccccc23)cc1	7	-1	3	5	9	5	.	.
Cc1ccc(C)c2nc3sc(C(=O)N4CCOCC4)c(N)c3cc12	29	-1	-4	5	-3	0	.	.
Cc1nn(Cc2ccccc2)c(N)c1-c1ccccc1	3	-2	1	7	-3	-9	.	.
Cc1cccc(C(=O)N[C@H](C(=O)Nc2nc3ccccc3[nH]2)C(C)C)c1	-12	-4	1	5	-10	-9	.	.
COc1ccc(/C=N/NS(=O)(=O)c2ccccc2)cc1OS(=O)(=O)c1ccccc1	-13	-2	-2	-7	34	8	.	.
CSc1nc2sc3c(c2c(=O)[nH]1)CCC3	-7	-1	1	14	-12	8	.	.
Cc1cc(C)cc(NC(=O)C(C)N2C(=O)c3ccccc3C2=O)c1 (stereo unspecified)	-3	-3	20*	-1	9	-10	0	-2
NC(=O)c1c(NC(=O)c2ccncc2)sc2c1CCCC2	-12	1	18*	1	10	-2	0	5
Nc1ncnc(N)c1N=Nc1ccccc1	-4	-2	21*	11	2	-12	-1	-2
CC[C@H](C)[C@@H]1NC(=O)c2cc([N+](=O)[O-])cc(F)c2NCCCC[C@@H](C(N)=O)NC(=O)[C@H](CCCCN)NC1=O	-7	-6	10	13	-6	-2	.	.
Fc1cccc(F)c1/C=N/Nc1ccccn1	-2	-2	14*	-4	1	0	-1	-3
CNC(=O)Oc1ccc2c(c1)[C@]1(C)CCN(C)[C@@H]1N2C	-2	-2	20*!	0	-9	-3	-1	-1
O=C(CCN1N=C(c2ccccc2)CCC1=O)NC1CCCC1	-3	1	19*	8	4	-6	-1	-3
NC(=O)CSc1oc(-c2ccco2)nc1S(=O)(=O)c1ccc(Cl)cc1	-6	0	10	17	6	2	.	.
